Results on 9 molecules are retold here after PMC3822283 (Nature structural & molecular biology, 2013).

For data set [1], the system named is isolated perfused mouse hearts. The data set can be described thus: contractile function of isolated perfused mouse hearts. The method, boiled down:
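Langendorff hearts from male C57BL/6 mice (pentobarbital 300mg/kg i.p., heparin 150 units) perfused at 80 mmHg with KHB (95% O2/5% CO2, 37°C). LV balloon EDP set 2-8 mmHg, paced 600 bpm. Inclusion required LVDP ≥60 mmHg and flow 1.5-3.5 ml/min. After 30 min baseline, coded TAT-TAB1 peptides at 15μM recirculated 15 min in 20 mL KHB. Preliminary runs used three concentrations (n=2). Two-way repeated-measures ANOVA, Bonferroni.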

The next data set deals with IRp38α. The data set can be described thus: IRp38α co-expressed with TAB1 in HEK293 cells. It is filed as cell-based. Particulars: Fig. 1c. In outline:
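HEK293 cells were co-transfected with TAB1 and either p38α (HA-tagged, WT) or the gatekeeper mutant IRp38α, then exposed to BIRB793. p38 and TAB1 phosphorylation were read by immunoblot: dual-phospho p38 (Thr180/Tyr182) 1:4,000, total p38 1:15,000, overnight at 4 °C, ECL detection. Quantitation is from three independent transfections as mean ± s.d., analysed by one-way ANOVA with Bonferroni.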

The target of data set [2] is p38α. Particulars: time resolved FRET, non phospho p38α; ref Zhang et al., 2005; cited from earlier work.
Data set [3] has as its system p38. The data set is described as follows: p38 activation in adult rat ventricular myocytes. In kind it is cell-based. Particulars: ARVMs; peptides fused to TAT; immunoblot, Fig. 6c. In outline: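 Rat ventricular myocytes were washed in M199 with penicillin, streptomycin, 2mM L-carnitine, 5mM creatine and 5mM taurine, pelleted at 100 g for 2 min and plated on laminin at 37°C in 5% CO2. After 1 h, non-adherent cells were removed and TAT-TAB1(371-416) peptides (WT, A/B mutant, scrambled) added in fresh medium. Immunoblots used dual-phospho p38 (Thr180/Tyr182; 1:4,000) and total p38 (1:15,000) antibodies, with ECL detection. One-way ANOVA, Bonferroni.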

Data set [4] concerns isolated adult rat cardiac myocytes. The data set can be described thus: viability of adult rat ventricular myocytes. It is filed as cell-based. Particulars: ARVMs, later time points; peptides fused to TAT. In outline:
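Laminin-plated adult rat ventricular myocytes in supplemented M199 at 37°C in 5% CO2 were exposed to fluorescein (FAM)-labelled TAT-TAB1(371-416) peptides. They were imaged by confocal microscopy at later time points. Cell death was scored as a rounded cell appearance with homogeneous distribution of the fluorescein label.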

Data set [5] deals with p38. The data set can be described thus: p38 dual phosphorylation in isolated perfused mouse hearts. Particulars: 15 mins exposure; immunoblot, Fig. 6g. Background: In western blotting, separated proteins are transferred to a membrane and probed.
The target of data set [6] is T1, p38α (Mus musculus, UniProt P47811). The data set can be described thus: co-expression of p38α and TAB1 in E. coli, p38α phosphorylation. In kind it is cell-based. Particulars: western blot; Fig. 1d, 5d; inhibitors 10 μM. In outline:
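Mouse p38α and TAB1 (full-length, 1-438 or 1-418) were co-expressed in E. coli from dual vectors, with p38α in the first MCS and TAB1 in the second. Controls were empty vector and p38α alone.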

Data set [7] relates to p38α. The data set is described as follows: co-transfection of HEK293 cells with TAB1 and p38α, p38 phosphorylation. It is filed as cell-based.
For data set [8], the target named is T1, p38α. The data set can be described thus: ITC binding to p38α. Conditions: for association with p38α by ITC (in words): p38α alone, non phospho. On the technique in general: ITC needs no label: the signal is the heat of the interaction.
The target in data set [9] is [p38α:TAB1(1-438)]complex (Mus musculus, UniProt P47811). The data set can be described thus: ITC binding to [p38α:TAB1.
Data set [10] concerns p38 in wild-type (WT) hearts. The data set is described as follows: p38 dual phosphorylation during global myocardial ischemia, WT hearts. Conditions: WT mouse hearts, global ischemia 5, 10 and 15 mins; 10 μM.
Data set [11] has as its system p38 in hearts expressing the p38α Thr106Met gatekeeper mutant (IRα). The data set is described as follows: p38 activity during global myocardial ischemia, IRα hearts. Particulars: IRα mouse hearts, global ischemia 5, 10 and 15 mins; 10 μM.
The mark [12] stands for this setting: peptides fused to TAT, 15 μM, 15 min, recirculated, n=5 mouse hearts per group.

For the molecule “GYGRKKRRQRRRGEMSQPTPTPAPGGRVYPVSAPASSAQSTSKTSVTLSLGAPSQGQMV [TAT-TAB1(371-416A/B)]”, the “maximum concentration that did not cause discernible contractile dysfunction” value in data set [1] (isolated mouse heart, preliminary experiments) amounted to 15 µM.
As to `Cc1ccc(-n2nc(C(C)(C)C)cc2NC(=O)Nc2ccc(OCCN3CCOCC3)c3ccccc23)cc1` [BIRB796, reference compound], the “pattern of phosphorylation on inhibitor exposure, IRp38α coexpressed with TAB1” value in the data set on IRp38α is “altered”. Further, the “inhibition of p38α on effects of perfusion with TAB1(371-416) (WT)” value in [1] (LVDP and coronary flow, numbers per group WT=7 and WT+I=5, Fig. 6h) is “attenuates the effects of perfusion with TAB1(371-416)”.
`Nc1ncnc2c1ncn2[C@@H]1O[C@H](COP(=O)(O)OP(=O)(O)OP(=O)(O)O)[C@@H](O)[C@H]1O` [ATP]: the Kd at p38α [2] is 13 ± 5.5 mM.
As to “GYGRKKRRQRRRGEMSQPTPTPAPGGRVYPVSVPYSSAQSTSKTSVTLSLVMPSQGQMV [TAT-TAB1(371-416)]”, in the data set with p38 [3], the p38 activation result is given as “caused p38 activation”. Moreover, the cell death result in data set [4] is given as “cell death”. The coronary flow result in data set [1] (15 μM, 15 min, recirculated, n=5 mouse hearts per group) is “reduction in coronary flow”. Also, in data set [1] (setting [12]), the developed pressure entry is on record as “marked reduction in developed pressure” and the end-diastolic pressure entry is “elevation in the end-diastolic pressure”. Besides, in the data set on p38 [5], the “p38 dual phosphorylation in perfused hearts” value is listed as “p38 dual phosphorylation”.
On to “TAB1: TGF-β-activated protein kinase 1 (TAK1) binding protein 1, scaffold protein (EMSQPTPTPAPGGRVYPVSVPYSSAQSTSKTSVTLSLVMPSQGQMV)”, for which the “p38α phosphorylation on co-expression in E. coli” value in the data set with p38α [6] was “enhanced”. For the same molecule, the “p38α dual phosphorylation on co-expression in HEK293 cells” value in the data set with p38α [7] (western blot, three independent transfections) is given as “enhanced p38α dual phosphorylation”.
On to `Nc1ncnc2c1ncn2[C@@H]1O[C@H](CO[P@](=O)(O)O[P@](=O)(O)O[P@@](=O)(O)S)[C@@H](O)[C@H]1O` [ATPγS], for which the “association with p38α by ITC (in words)” value at p38α [8] is “no measurable association by ITC”. The molecule also came in with a dissociation constant Kd in [9] of 0.0053 mM. The “affinity for p38α in the presence of TAB1(1-438) (in words)” value in data set [9] (ITC, 1:1 stoichiometry) is given as “low μM affinity”.
As for “TAB1(371-416A/B) (EMSQPTPTPAPGGRVYPVSAPASSAQSTSKTSVTLSLGAPSQGQMV)”, the “association with p38α by ITC (in words)” value with p38α [8] was “no binding was detected”. In addition, the p38 activation result with p38 [3] was “but not TAB1(371-416A-B) caused p38 activation”.
In the case of `C[S+]([O-])c1ccc(-c2nc(-c3ccncc3)c(-c3ccc(F)cc3)[nH]2)cc1` (stereo not shown) [SB203580], the “effect of inhibitor on TAB1-enhanced p38α dual phosphorylation” value in the data set with p38α [7] (WTp38α, HEK293 cells, Fig. 1b) was “SB203580-sensitive”. The “sensitivity of p38 dual phosphorylation to inhibitor” value in data set [10] is on record as “sensitive”. Besides, the “p38 activity (phosphorylation of TAB1 and HSP27) with inhibitor” value in data set [11] is listed as “p38 remained active”.

B1: TAB1(1-438): recombinant mouse TAB1(1-438), N-terminal HexaHistidine tag and TEV site (protein)
chain: MAAQRRSLLQSEQQPSWTDDLPLCHLSGVGSASNRSYSADGKGTESHPPEDNWLKFRSENNCFLYGVFNGYDGNRVTNFVAQRLSAELLLGQLNTEHTEADVRRVLLQAFDVVERSFLESIDDALAEKASLQSQLPEGVPQHQLPPQYQKILERLKALEREISGGAMAVVAVLLNSKLYVANVGTNRALLCKSTVDGLQVTQLNMDHTTENEDELFRLSQLGLDAGKIKQMGVICGQESTRRIGDYKVKYGYTDIDLLSAAKSKPIIAEPEIHGAQPLDGVTGFLVLMSEGLYKALEAAHGPGQANQEIAAMIDTEFAKQTSLDAVAQAVVDRVKRIHSDTFASGGERAKFCPRHEDMTLLVRNFGYPLGEMSQPTPTPAPGGRVYPVSVPYSSAQSTSKTSVTLSLVMPSQGQMVNGSHSASTLDEATPTLTNQSPT
Regarding B1, the “−TΔS” value in the data set with p38α [8] (25°C, ΔG = ΔH-TΔS) worked out at 21.3 kJ/mol. In the data set with p38α [8], the “association with p38α by ITC (in words)” value is “binding affinity in the low micromolar range”.

What is called Kd is the free concentration of one partner at which half of the binding sites on the other are occupied at equilibrium, for simple one-to-one binding.
